# Assay results from ChEMBL document CHEMBL1154186, “Synthesis, kinase inhibitory potencies, and in vitro antiproliferative evaluation of new Pim kinase inhibitors” (J Med Chem, 2009).
# Key:
# [1] = target: Mitogen-activated protein kinase 14 (Homo sapiens) (UniProt Q16539); experiment: Inhibition of p38alpha assessed as residual enzyme activity at 10 uM relative to untreated control
# Outline: (§1)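 p38γ and p38δ MAPK run at 5 µM [γ-33P]ATP, and p38α at 50 µM, each with 10 mM Mg acetate. Buffer 50 mM Tris/HCl pH 7.5, 0.1 mM EGTA, 0.1% 2-mercaptoethanol. 10 µM compound, 30 min at 21 °C. P81 filter capture. Residual activity relative to control, duplicates.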
# [2] = target: T1, MAP kinase-activated protein kinase 5 (Homo sapiens) (UniProt Q8IW41); experiment: Inhibition of PRAK assessed as residual enzyme activity at 10 uM relative to untreated control
# T1 sequence (whole entry): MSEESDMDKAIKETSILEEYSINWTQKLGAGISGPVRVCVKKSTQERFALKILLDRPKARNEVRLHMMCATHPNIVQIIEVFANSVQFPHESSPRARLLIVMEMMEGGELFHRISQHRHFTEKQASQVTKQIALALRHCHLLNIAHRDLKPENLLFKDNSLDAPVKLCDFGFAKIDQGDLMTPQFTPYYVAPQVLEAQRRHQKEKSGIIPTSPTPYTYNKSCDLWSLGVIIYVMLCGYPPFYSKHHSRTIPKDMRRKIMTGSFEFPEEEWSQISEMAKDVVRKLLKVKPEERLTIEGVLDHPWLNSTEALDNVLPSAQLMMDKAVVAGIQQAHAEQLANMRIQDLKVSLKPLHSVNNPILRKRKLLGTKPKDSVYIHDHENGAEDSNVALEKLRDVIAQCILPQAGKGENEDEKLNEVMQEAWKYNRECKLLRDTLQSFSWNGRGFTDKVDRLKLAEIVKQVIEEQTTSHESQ
# [3] = target: T2, Mitogen-activated protein kinase 13 (Homo sapiens) (UniProt O15264); experiment: Inhibition of p38delta assessed as residual enzyme activity at 10 uM relative to untreated control; outline: as §1
# T2 sequence (whole entry): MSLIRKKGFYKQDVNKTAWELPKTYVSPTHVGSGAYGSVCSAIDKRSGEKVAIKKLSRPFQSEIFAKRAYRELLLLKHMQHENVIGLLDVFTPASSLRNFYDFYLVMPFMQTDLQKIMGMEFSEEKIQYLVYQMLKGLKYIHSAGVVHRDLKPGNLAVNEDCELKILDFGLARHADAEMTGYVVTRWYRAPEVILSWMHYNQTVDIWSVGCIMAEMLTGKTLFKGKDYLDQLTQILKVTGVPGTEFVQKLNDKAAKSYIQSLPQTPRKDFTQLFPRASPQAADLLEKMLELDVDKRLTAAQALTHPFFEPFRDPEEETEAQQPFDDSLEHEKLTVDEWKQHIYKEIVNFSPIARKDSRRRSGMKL
# [4] = target: T3, 3-phosphoinositide-dependent protein kinase 1 (Homo sapiens) (UniProt O15530); experiment: Inhibition of PDK1 assessed as residual enzyme activity at 10 uM relative to untreated control
# T3 sequence (whole entry): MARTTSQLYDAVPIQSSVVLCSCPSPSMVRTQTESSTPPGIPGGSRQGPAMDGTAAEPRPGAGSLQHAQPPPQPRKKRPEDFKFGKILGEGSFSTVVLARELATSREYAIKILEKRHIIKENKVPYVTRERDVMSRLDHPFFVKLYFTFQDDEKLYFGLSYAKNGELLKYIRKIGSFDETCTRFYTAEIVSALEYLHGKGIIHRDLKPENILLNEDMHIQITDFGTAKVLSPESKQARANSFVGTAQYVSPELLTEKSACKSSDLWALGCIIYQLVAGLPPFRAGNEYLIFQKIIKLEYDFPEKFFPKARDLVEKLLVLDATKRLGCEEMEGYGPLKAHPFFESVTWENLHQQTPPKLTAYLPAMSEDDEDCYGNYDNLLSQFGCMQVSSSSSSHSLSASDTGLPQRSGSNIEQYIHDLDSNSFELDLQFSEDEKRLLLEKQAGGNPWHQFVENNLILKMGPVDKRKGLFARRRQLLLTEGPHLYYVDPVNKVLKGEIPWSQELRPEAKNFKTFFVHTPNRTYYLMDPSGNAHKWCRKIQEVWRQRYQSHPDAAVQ
# Outline: (§2)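 Kinases of human origin, except CK1δ, which is rat. Run in 50 mM Tris/HCl pH 7.5, 0.1 mM EGTA, 0.1% 2-mercaptoethanol and 10 mM Mg acetate, with [γ-33P]ATP at 20 µM, 30 min at 21 °C. Acid-stopped and captured on P81 filters. Compound tested at 10 µM; residual % of uninhibited control, duplicate determinations.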
# [5] = target: Glycogen synthase kinase-3 beta (Homo sapiens) (UniProt P49841); experiment: Inhibition of GSK3-beta assessed as residual enzyme activity at 10 uM relative to untreated control
# Outline: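 Radiometric filter-binding assay at 21 °C for 30 min. Mix: 50 mM Tris/HCl pH 7.5, 0.1 mM EGTA, 0.1% 2-mercaptoethanol, 10 mM Mg acetate and [γ-33P]ATP (800 cpm/pmol) at 5 µM. Stopped with orthophosphoric acid and spotted on P81. Compound at 10 µM; activity given as % remaining versus no-inhibitor control, duplicates. Kinases human full-length unless noted.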
# [6] = target: Protein kinase C zeta type (Homo sapiens) (UniProt Q05513); experiment: Inhibition of PKCzeta assessed as residual enzyme activity at 10 uM relative to untreated control
# [7] = target: Mitogen-activated protein kinase 8 (Homo sapiens) (UniProt P45983); experiment: Inhibition of JNK1 assessed as residual enzyme activity at 10 uM relative to untreated control; outline: as §2
# [8] = target: Serine/threonine-protein kinase Chk2 (Homo sapiens) (UniProt O96017); experiment: Inhibition of CHK2 assessed as residual enzyme activity at 10 uM relative to untreated control; outline: as §2
# [9] = system: ERK2 (Mus musculus); experiment: Inhibition of ERK2 assessed as residual enzyme activity at 10 uM relative to untreated control
# [10] = target: Ribosomal protein S6 kinase alpha-3 (Homo sapiens) (UniProt P51812); experiment: Inhibition of RSK2 assessed as residual enzyme activity at 10 uM relative to untreated control
# [11] = system: ROCK2 (Rattus norvegicus); experiment: Inhibition of ROCK2 assessed as residual enzyme activity at 10 uM relative to untreated control
# Chain of Ribosomal protein S6 kinase alpha-3 (Homo sapiens) (P51812 whole entry): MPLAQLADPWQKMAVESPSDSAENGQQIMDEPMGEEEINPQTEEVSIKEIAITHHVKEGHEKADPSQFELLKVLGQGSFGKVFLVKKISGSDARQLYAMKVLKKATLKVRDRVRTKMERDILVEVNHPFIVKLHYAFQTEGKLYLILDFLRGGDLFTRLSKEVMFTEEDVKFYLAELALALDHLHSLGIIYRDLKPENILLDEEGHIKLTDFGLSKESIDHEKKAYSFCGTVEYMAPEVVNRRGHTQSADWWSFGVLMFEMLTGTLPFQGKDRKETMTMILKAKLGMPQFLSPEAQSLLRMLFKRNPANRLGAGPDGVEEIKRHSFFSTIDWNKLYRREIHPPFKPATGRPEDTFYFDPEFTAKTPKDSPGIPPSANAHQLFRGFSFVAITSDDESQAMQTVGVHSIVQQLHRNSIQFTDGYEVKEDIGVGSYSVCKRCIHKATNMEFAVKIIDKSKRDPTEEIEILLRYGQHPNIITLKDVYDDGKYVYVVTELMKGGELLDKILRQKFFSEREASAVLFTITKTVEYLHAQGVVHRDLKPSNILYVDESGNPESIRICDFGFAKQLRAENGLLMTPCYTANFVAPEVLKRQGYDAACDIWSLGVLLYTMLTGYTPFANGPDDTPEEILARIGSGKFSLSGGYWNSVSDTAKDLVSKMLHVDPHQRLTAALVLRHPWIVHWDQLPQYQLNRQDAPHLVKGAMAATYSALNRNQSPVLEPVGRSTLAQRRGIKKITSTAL
# Chain of Glycogen synthase kinase-3 beta (Homo sapiens) (P49841 whole entry, looked up): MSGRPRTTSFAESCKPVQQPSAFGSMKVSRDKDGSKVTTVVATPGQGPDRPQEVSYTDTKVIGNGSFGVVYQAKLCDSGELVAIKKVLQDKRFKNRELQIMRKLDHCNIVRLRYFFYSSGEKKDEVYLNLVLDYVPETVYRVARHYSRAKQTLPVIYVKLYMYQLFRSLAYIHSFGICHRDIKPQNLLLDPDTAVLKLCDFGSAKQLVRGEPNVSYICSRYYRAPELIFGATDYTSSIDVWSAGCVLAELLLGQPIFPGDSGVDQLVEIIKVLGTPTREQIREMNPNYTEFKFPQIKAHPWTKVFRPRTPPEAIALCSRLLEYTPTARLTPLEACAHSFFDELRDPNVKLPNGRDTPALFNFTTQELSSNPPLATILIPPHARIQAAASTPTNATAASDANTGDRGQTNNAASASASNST
# Chain of Serine/threonine-protein kinase Chk2 (Homo sapiens) (O96017 whole entry): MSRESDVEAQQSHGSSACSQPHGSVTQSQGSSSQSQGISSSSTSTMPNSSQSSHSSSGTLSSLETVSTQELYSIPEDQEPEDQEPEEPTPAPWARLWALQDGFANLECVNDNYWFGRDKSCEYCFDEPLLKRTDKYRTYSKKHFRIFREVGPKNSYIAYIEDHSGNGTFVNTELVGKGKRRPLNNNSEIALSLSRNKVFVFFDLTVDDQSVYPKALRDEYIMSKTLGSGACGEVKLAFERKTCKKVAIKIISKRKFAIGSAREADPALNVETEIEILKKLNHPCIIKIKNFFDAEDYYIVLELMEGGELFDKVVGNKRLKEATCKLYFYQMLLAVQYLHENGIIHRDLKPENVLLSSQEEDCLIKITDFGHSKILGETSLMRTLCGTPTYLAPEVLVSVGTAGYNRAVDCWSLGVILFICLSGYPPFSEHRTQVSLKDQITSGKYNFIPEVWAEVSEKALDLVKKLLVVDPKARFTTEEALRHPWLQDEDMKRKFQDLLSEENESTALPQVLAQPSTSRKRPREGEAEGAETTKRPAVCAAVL
# Chain of Mitogen-activated protein kinase 8 (Homo sapiens) (P45983 whole entry): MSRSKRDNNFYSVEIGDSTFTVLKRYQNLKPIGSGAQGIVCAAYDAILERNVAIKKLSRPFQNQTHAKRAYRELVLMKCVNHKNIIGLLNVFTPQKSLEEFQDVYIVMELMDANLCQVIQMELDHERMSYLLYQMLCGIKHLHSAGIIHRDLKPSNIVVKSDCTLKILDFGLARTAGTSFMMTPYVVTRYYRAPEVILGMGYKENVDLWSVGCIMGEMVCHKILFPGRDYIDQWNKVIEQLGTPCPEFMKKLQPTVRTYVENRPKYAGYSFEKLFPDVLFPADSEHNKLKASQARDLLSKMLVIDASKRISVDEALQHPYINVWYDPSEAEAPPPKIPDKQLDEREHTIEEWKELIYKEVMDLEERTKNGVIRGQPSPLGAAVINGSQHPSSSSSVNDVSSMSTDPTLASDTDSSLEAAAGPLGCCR
# Chain of Protein kinase C zeta type (Homo sapiens) (Q05513 whole entry, looked up): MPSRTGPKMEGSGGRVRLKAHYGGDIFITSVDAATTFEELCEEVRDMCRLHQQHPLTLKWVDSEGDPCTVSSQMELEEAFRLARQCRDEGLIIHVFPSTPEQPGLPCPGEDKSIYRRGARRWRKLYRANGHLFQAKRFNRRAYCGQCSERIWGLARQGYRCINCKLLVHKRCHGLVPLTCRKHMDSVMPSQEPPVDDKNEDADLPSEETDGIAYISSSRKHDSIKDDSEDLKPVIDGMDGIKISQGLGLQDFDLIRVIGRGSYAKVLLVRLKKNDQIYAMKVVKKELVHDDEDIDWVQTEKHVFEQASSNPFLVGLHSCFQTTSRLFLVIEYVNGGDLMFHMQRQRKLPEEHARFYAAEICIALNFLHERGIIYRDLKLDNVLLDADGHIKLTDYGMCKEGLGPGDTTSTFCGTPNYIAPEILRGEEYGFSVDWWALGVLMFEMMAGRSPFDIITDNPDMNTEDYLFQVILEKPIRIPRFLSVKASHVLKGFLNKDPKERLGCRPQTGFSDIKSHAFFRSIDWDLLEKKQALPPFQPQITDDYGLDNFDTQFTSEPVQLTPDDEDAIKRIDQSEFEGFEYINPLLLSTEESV
# Chain of Mitogen-activated protein kinase 14 (Homo sapiens) (Q16539 whole entry): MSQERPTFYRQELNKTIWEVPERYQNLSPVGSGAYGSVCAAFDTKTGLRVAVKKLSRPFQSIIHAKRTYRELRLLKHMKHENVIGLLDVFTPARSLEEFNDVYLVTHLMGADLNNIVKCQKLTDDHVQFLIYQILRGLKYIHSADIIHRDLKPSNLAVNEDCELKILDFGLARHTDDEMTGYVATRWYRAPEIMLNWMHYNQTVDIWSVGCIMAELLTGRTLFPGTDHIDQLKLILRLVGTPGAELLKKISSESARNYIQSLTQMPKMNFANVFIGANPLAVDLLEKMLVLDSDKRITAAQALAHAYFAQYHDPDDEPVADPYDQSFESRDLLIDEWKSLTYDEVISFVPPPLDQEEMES
Structure (SMILES),Activity [1] [%],Activity [2] [%],Activity [3] [%],Activity [4] [%],Activity [5] [%],Activity [6] [%],Activity [7] [%],Activity [8] [%],Activity [9] [%],Activity [10] [%],Activity [11] [%]
c1ccc2c(c1)[nH]c1c2ccc2cc[nH]c21,108,97,78,86,111,91,102,58,94,99,86
c1ccc2c(c1)[nH]c1c3cc[nH]c3ccc21,115,114,89,82,102,87,116,73,100,107,89
O=Cc1c[nH]c2ccc3c4ccccc4[nH]c3c12,108,114,83,85,96,91,113,89,94,78,86
O=Cc1c[nH]c2c1ccc1c3ccccc3[nH]c12,102,72,–,–,88,83,102,–,–,77,–
